Measured values taken from ChEMBL document CHEMBL4257543, “Structural optimization and antibacterial evaluation of rhodomyrtosone B analogues against MRSA strains” (Medchemcomm, 2018).
≈ marks a conversion by molar mass, not a printed value. Calls of active or inactive are those of the source. The calls are words filed in the database; no cut-off is given here.

How the values were obtained:
Staphylococcus aureus [1] = assay: Antibacterial activity against Staphylococcus aureus ATCC 6538 by micro dilution susceptibility test; format: functional
How it was run: (§1)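 Microbroth dilution MIC in Mueller–Hinton broth following CLSI guidelines, vancomycin as positive control; resazurin added as visible growth indicator. Assays run at least in triplicate.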

Staphylococcus aureus [2] = assay: Antibacterial activity against methicillin-resistant Staphylococcus aureus JCSC 4788 by micro dilution susceptibility test; format: functional; how it was run: as §1
Enterococcus faecalis = assay: Antibacterial activity against Enterococcus faecalis ATCC 29212 by micro dilution susceptibility test; format: functional
How it was run: (§2)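 Microbroth dilution MIC in Mueller–Hinton broth following CLSI guidelines, with vancomycin as positive control; assays run at least in triplicate.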

Staphylococcus aureus [3] = assay: Antibacterial activity against methicillin-resistant Staphylococcus aureus JCSC 4788 in Balb/c mouse skin infection model assessed as reduction in skin ulcer formation at 40 ug administered as single dose via intradermal route measured 3 to 8 days post-infection; format: functional, organism-based
How it was run: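 Female BALB/c mice (18–20 g) injected intradermally in abdominal skin with 0.1 mL of MRSA JCSC 4788 (1×10^8 CFU) mixed with a single 40 μg dose in DMSO; DMSO-vehicle controls. Body weight and lesion size recorded daily for 11 days, ulcers imaged at 3 and 8 days; n = 6, mean ± SD.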

Shigella dysenteriae = assay: Antibacterial activity against Shigella dysenteriae CMCC 51252 by micro dilution susceptibility test; format: functional; how it was run: as §1
Cutibacterium acnes = assay: Antibacterial activity against Propionicibacterium acnes ATCC 6919 by micro dilution susceptibility test; format: functional
How it was run: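 Microbroth dilution MIC in Mueller–Hinton broth following CLSI guidelines; […]; resazurin added as visible growth indicator; vancomycin positive control; at least triplicate.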

Staphylococcus aureus [4] = assay: Induction of membrane disruption in methicillin-resistant Staphylococcus aureus JCSC 4788 assessed as increase in fluorescence intensity at 0.25 to 8 ug/ml measured after 3 hrs by SYTOX green dye based fluorescence assay; format: functional, organism-based
How it was run: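 Exponential-phase MRSA JCSC 4788 washed and set to OD620 0.4 in 0.85% NaCl, exposed to serial compound concentrations for 3 h, then 3 μM SYTOX Green for 20 min. Fluorescence read at ex 504/em 523 nm with melittin as positive control and vancomycin as comparator; mean ± SD, n = 3.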

Paenibacillus polymyxa [5] = assay: Antibacterial activity against Bacillus polymyxa GIM 1.467 by micro dilution susceptibility test; format: functional; how it was run: as §2
[6] = tested on: Staphylococcus epidermidis; assay: Antibacterial activity against Staphylococcus epidermidis ATCC 12228 by micro dilution susceptibility test; format: functional; how it was run: as §2
Paenibacillus polymyxa [7] = assay: Antibacterial activity against Bacillus polymyxa ATCC 842 by micro dilution susceptibility test; format: functional; how it was run: as §2
Candida albicans = assay: Antibacterial activity against Candida albicans ATCC 10231 by micro dilution susceptibility test; format: functional; how it was run: as §2
Enterococcus faecium = assay: Antibacterial activity against vancomycin-resistant Enterococcus faecium by micro dilution susceptibility test; format: functional; how it was run: as §1
Salmonella typhi = assay: Antibacterial activity against Salmonella typhi CMCC 44102 by micro dilution susceptibility test; format: functional, Salmonella enterica subsp. enterica serovar Typhi; conditions: Salmonella enterica; how it was run: as §1
Escherichia coli = assay: Antibacterial activity against Escherichia coli ATCC 8739 by micro dilution susceptibility test; format: functional; how it was run: as §2
Bacillus cereus = assay: Antibacterial activity against Bacillus cereus ATCC 10876 by micro dilution susceptibility test; format: functional; how it was run: as §2

CC(C)CC1C2=C(Oc3c(C(=O)C4CCCC4)c(O)cc(O)c31)C(C)(C)C(=O)C(C)(C)C2=O (stereo not given)
MIC (Staphylococcus aureus [1]): 4 µg/mL (≈ 8.8 µM) | MIC (Staphylococcus aureus [2]): 4 µg/mL (≈ 8.8 µM)

CCCCCCCCC(=O)c1c(O)cc(O)c2c1OC1=C(C(=O)C(C)(C)C(=O)C1(C)C)C2CC(C)C (stereo not given)
MIC (Staphylococcus aureus [1]): 0.25 µg/mL (≈ 0.501 µM) | MIC (Staphylococcus aureus [2]): 0.5 µg/mL (≈ 1 µM)

CC(=O)c1c(O)cc(O)c2c1OC1=C(C(=O)C(C)(C)C(=O)C1(C)C)C2CC(C)C (stereo not given)
MIC (Staphylococcus aureus [1]): 4 µg/mL (≈ 9.99 µM) | MIC (Staphylococcus aureus [2]): 4 µg/mL (≈ 9.99 µM)

CCCCCCCCCCCCCC(=O)c1c(O)cc(O)c2c1OC1=C(C(=O)C(C)(C)C(=O)C1(C)C)C2CC(C)C (stereo not given)
MIC (Staphylococcus aureus [1]): 128 µg/mL (≈ 225 µM) | MIC (Staphylococcus aureus [2]): 256 µg/mL (≈ 450 µM)

CC(C)CC1C2=C(Oc3c(C(=O)Cc4ccccc4)c(O)cc(O)c31)C(C)(C)C(=O)C(C)(C)C2=O (stereo not given)
MIC (Staphylococcus aureus [1]): 4 µg/mL (≈ 8.39 µM) | MIC (Staphylococcus aureus [2]): 4 µg/mL (≈ 8.39 µM)

CCCCCCC(=O)c1c(O)cc(O)c2c1OC1=C(C(=O)C(C)(C)C(=O)C1(C)C)C2CC(C)C (stereo not given)
MIC (Staphylococcus aureus [1]): 0.25 µg/mL (≈ 0.531 µM) | MIC (Staphylococcus aureus [2]): 0.5 µg/mL (≈ 1.06 µM)

CC(C)CC(=O)c1c(O)cc2c(c1O)C(CC(C)C)C1=C(O2)C(C)(C)C(=O)C(C)(C)C1=O (stereo not given)
MIC (Staphylococcus aureus [1]): 1 µg/mL (≈ 2.26 µM) | MIC (Staphylococcus aureus [2]): 1 µg/mL (≈ 2.26 µM)

CC(C)CC1C2=C(Oc3c(C(=O)C(C)C)c(O)cc(O)c31)C(C)(C)C(=O)C(C)(C)C2=O (stereo not given)
MIC (Staphylococcus aureus [1]): 4 µg/mL (≈ 9.33 µM) | MIC (Staphylococcus aureus [2]): 4 µg/mL (≈ 9.33 µM)

CC(C)CC1C2=C(Oc3c(C(=O)CCc4ccccc4)c(O)cc(O)c31)C(C)(C)C(=O)C(C)(C)C2=O (stereo not given)
MIC (Staphylococcus aureus [1]): 2 µg/mL (≈ 4.08 µM) | MIC (Staphylococcus aureus [2]): 2 µg/mL (≈ 4.08 µM)

CCCCC(=O)c1c(O)cc(O)c2c1OC1=C(C(=O)C(C)(C)C(=O)C1(C)C)C2CC(C)C (stereo not given)
MIC (Staphylococcus aureus [1]): 0.5 µg/mL (≈ 1.13 µM) | MIC (Staphylococcus aureus [2]): 1 µg/mL (≈ 2.26 µM)

CN[C@H](CC(C)C)C(=O)N[C@H]1C(=O)N[C@@H](CC(N)=O)C(=O)N[C@H]2C(=O)N[C@H]3C(=O)N[C@H](C(=O)N[C@H](C(=O)O)c4cc(O)cc(O)c4-c4cc3ccc4O)[C@H](O)c3ccc(c(Cl)c3)Oc3cc2cc(c3O[C@@H]2O[C@H](CO)[C@@H](O)[C@H](O)[C@H]2O[C@H]2C[C@](C)(N)[C@H](O)[C@H](C)O2)Oc2ccc(cc2Cl)[C@H]1O [VANCOMYCIN]
MIC (Staphylococcus aureus [1]): 0.5 to 1 µg/mL (≈ 0.345 to 0.69 µM) | MIC (Enterococcus faecalis): 0.5 µg/mL (≈ 0.345 µM) | Activity (Staphylococcus aureus [3]): Active | MIC (Shigella dysenteriae): > 32 µg/mL | MIC (Cutibacterium acnes): 0.5 µg/mL (≈ 0.345 µM) | Activity (Staphylococcus aureus [4]): inactive | MIC (Paenibacillus polymyxa [5]): > 32 µg/mL | MIC [6]: 0.5 µg/mL (≈ 0.345 µM) | MIC (Paenibacillus polymyxa [7]): > 32 µg/mL | MIC (Candida albicans): > 32 µg/mL | MIC (Enterococcus faecium): > 32 µg/mL | MIC (Salmonella typhi): > 32 µg/mL | MIC (Escherichia coli): > 32 µg/mL | MIC (Bacillus cereus): 0.5 µg/mL (≈ 0.345 µM)

CC[C@H](C)[C@H](NC(=O)CN)C(=O)NCC(=O)N[C@@H](C)C(=O)N[C@H](C(=O)N[C@@H](CC(C)C)C(=O)N[C@@H](CCCCN)C(=O)N[C@H](C(=O)N[C@@H](CC(C)C)C(=O)N[C@H](C(=O)N[C@H](C(=O)NCC(=O)N[C@@H](CC(C)C)C(=O)N1CCC[C@H]1C(=O)N[C@@H](C)C(=O)N[C@@H](CC(C)C)C(=O)N[C@H](C(=O)N[C@@H](CO)C(=O)N[C@@H](Cc1c[nH]c2ccccc12)C(=O)N[C@H](C(=O)N[C@@H](CCCCN)C(=O)N[C@@H](CCCNC(=N)N)C(=O)N[C@@H](CCCCN)C(=O)N[C@@H](CCCNC(=N)N)C(=O)N[C@@H](CCC(N)=O)C(=O)N[C@@H](CCC(N)=O)C(N)=O)[C@@H](C)CC)[C@@H](C)CC)[C@@H](C)O)[C@@H](C)O)C(C)C)C(C)C
Activity (Staphylococcus aureus [4]): Active
